Test results: ChEMBL document CHEMBL5154701, “Thieno[2,3-d]pyrimidine-2,4(1H,3H)-dione Derivative Inhibits d-Dopachrome Tautomerase Activity and Suppresses the Proliferation of Non-Small Cell Lung Cancer Cells” (J Med Chem, 2022)
In brackets after ≈: the same amount, converted by molar mass. Blank lines part the entries; values can stand above or below the molecule they belong to. Activity calls are given as the source filed them. The rule behind the calls is not given here.

How the values were obtained:
[1] = Inhibition of human recombinant MIF2 tautomerase activity expressed in bacterial expression system assessed as PP conversion incubated for 10 mins by tautomerase assay
Homo sapiens [2] = organism: Homo sapiens; assay: Substrate activity at MIF2 tautomerase (unknown origin) assessed as rate constant Km
How it was run: (§1)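 Keto-enol tautomerization kinetics with phenylpyruvate, 4-chloro-, 4-hydroxy- and 4-methoxyphenylpyruvate as substrates. Initial conversion velocities taken from the linear first 3 min of UV absorbance increase. Kcat, Km and Kcat/Km derived from these rates.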

Homo sapiens [3] = organism: Homo sapiens; assay: Substrate activity at MIF2 tautomerase (unknown origin) assessed as ratio of Kcat to Km; how it was run: as §1
Homo sapiens [4] = organism: Homo sapiens; assay: Substrate activity at MIF2 tautomerase (unknown origin) assessed as rate constant Kcat; how it was run: as §1
[5] = Inhibition of human MIF2 tautomerase activity expressed in Escherichia coli by anion-exchange chromatography
[6] = Solubility of the compound; format: physicochemical
[7] = Inhibition of MIF2 (unknown origin); parameters: species or system Homo sapiens
A549 [8] = assay: Inhibition of colony formation in human A549 cells at 10 uM measured after 5 days by crystal violet staining method; format: functional; conditions: A549, 120 h, time 5 day
How it was run: (§2)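 Seeded at 1000 cells/well in RPMI-1640 with 10% FBS and incubated overnight. Exposed to compound or DMSO for 5 days. Fixed in 4% paraformaldehyde for 20 min, then stained with 0.5% crystal violet for 20 min. Colonies imaged, dissolved in acetic acid, and absorbance read at 590 nm. Values relative to DMSO wells. Three experiments, mean ± SD.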

HCC827 [9] = assay: Inhibition of colony formation in human HCC827 cells assessed as colony number measured after 5 days by crystal violet staining method; format: functional, cell-based; conditions: dose 1-10 µM, time 5.0 day, DDE = dose-dependent effect; how it was run: as §2
A549 [10] = assay: Inhibition of MIF2 related signalling pathway assessed as inhibition of MIF2 induced ERK phosphorylation in human A549 cells in presence of recombinant MIF2 incubated for 15 min by Western blot analysis; format: cell-based; conditions: dose 0.1-10 µM, DDE = dose-dependent effect
How it was run: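 A549 (3 × 10^5/well) grown overnight in RPMI with 0.5% FBS. Stimulated 15 min with recombinant MIF2 (100 ng/mL, serum-free), alone or preincubated with compound. Lysed in RIPA with phosphatase/protease inhibitors, and 20 μg protein blotted for pERK, ERK and GAPDH. pERK:ERK densitometry normalized to control; n = 2.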

NCI-H1299 [11] = assay: Antiproliferative against human NCI-H1299 cells assessed as inhibition of cell viability measured after 72 hrs by fluorescence based assay; format: functional
How it was run: (§3)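 Cells in RPMI-1640 with 10% FBS, 37 °C, 5% CO2, seeded at 1000 cells/well and cultured overnight. Treated with compound (0.25–10 μM) for 72 h. Relative cell number from DNA content by CyQUANT Direct, with 60 min detection reagent and fluorescence read at 485/535 nm. Normalized to DMSO control. Mean ± SD of three experiments.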

NCI-H1299 [12] = assay: Inhibition of colony formation in human NCI-H1299 cells assessed as colony size measured after 5 days by crystal violet staining method; format: functional, cell-based; conditions: dose 1-10 µM, time 5.0 day, DDE = dose-dependent effect; how it was run: as §2
A549 [13] = assay: Antiproliferative against human A549 cells assessed as inhibition of cell viability measured after 72 hrs by fluorescence based assay; format: functional; how it was run: as §3
A549 [14] = assay: Induction of cell cycle arrest in human A549 cells assessed as accumulation of cells in G0/G1 phase for 2 days by flow cytometry analysis; format: functional, cell-based; conditions: dose 5-10 µM, time 2.0 day, DDE = dose-dependent effect
How it was run: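 A549 seeded at 1 × 10^5 per well and treated next day with compound or vehicle for 48 h. Cells trypsinized, then stained with 20 μg/mL propidium iodide plus 0.1% Triton X-100 for 15 min at room temperature. 30 000 cells acquired by flow cytometry and G0/G1, S and G2/M fractions gated. n = 3, mean ± SD.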

A549 [15] = assay: Inhibition of colony formation in human A549 cells assessed as colony number measured after 5 days by crystal violet staining method; format: functional, cell-based; conditions: dose 1-10 µM, time 5.0 day, DDE = dose-dependent effect; how it was run: as §2
NCI-H1650 [16] = assay: Antiproliferative against human NCI-H1650 cells assessed as inhibition of cell viability measured after 72 hrs by fluorescence based assay; format: functional; how it was run: as §3
A549 [17] = assay: Inhibition of colony formation in human A549 cells assessed as colony size measured after 5 days by crystal violet staining method; format: functional, cell-based; conditions: dose 1-10 µM, time 5.0 day, DDE = dose-dependent effect; how it was run: as §2
HCC827 [18] = assay: Inhibition of colony formation in human HCC827 cells at 10 uM measured after 5 days by crystal violet staining method; format: functional; conditions: HCC827, 120 h, time 5 day; how it was run: as §2
NCI-H1650 [19] = assay: Inhibition of colony formation in human NCI-H1650 cells assessed as colony number measured after 5 days by crystal violet staining method; format: functional, cell-based; conditions: dose 1-10 µM, time 5.0 day, DDE = dose-dependent effect; how it was run: as §2
NCI-H1299 [20] = assay: Inhibition of colony formation in human NCI-H1299 cells assessed as colony number measured after 5 days by crystal violet staining method; format: functional, cell-based; conditions: dose 1-10 µM, time 5.0 day, DDE = dose-dependent effect; how it was run: as §2
NCI-H1650 [21] = assay: Inhibition of colony formation in human NCI-H1650 cells assessed as colony size measured after 5 days by crystal violet staining method; format: functional, cell-based; conditions: dose 1-10 µM, time 5.0 day, DDE = dose-dependent effect; how it was run: as §2
Homo sapiens [22] = organism: Homo sapiens; assay: Stabilization of human recombinant MIF2 expressed in bacterial expression system assessed as apparent melting temperature by fluorescence based thermal shift assay; conditions: DDE = dose-dependent effect
How it was run: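 Recombinant MIF2 expressed from pET20b(+) in E. coli BL21(DE3) and purified by Q sepharose, phenyl sepharose and size exclusion (trimer), in 20 mM sodium phosphate pH 8.0. Fluorescence-based thermal shift read-out: apparent melting temperature with compound versus DMSO control, with ΔTm as the difference.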

A549 [23] = assay: Antiproliferative against human A549 cells assessed as inhibition of cell viability at 1 uM measured after 72 hrs by fluorescence based assay; format: functional; how it was run: as §3
HCC827 [24] = assay: Inhibition of colony formation in human HCC827 cells assessed as colony size measured after 5 days by crystal violet staining method; format: functional, cell-based; conditions: dose 1-10 µM, time 5.0 day, DDE = dose-dependent effect; how it was run: as §2
HCC827 [25] = assay: Antiproliferative against human HCC827 cells assessed as inhibition of cell viability measured after 72 hrs by fluorescence based assay; format: functional; how it was run: as §3
NCI-H1650 [26] = assay: Inhibition of colony formation in human NCI-H1650 cells at 10 uM measured after 5 days by crystal violet staining method; format: functional; conditions: NCI-H1650, 120 h, time 5 day; how it was run: as §2
NCI-H1299 [27] = assay: Inhibition of colony formation in human NCI-H1299 cells at 10 uM measured after 5 days by crystal violet staining method; format: functional; conditions: NCI-H1299, 120 h, time 5 day; how it was run: as §2

IC50 [1]: 1.7 µM
Molecule: Cc1c(-c2cccc(C(F)(F)F)c2)sc2[nH]c(=O)n(Cc3ccccc3)c(=O)c12

IC50 [1]: 4.6 µM
Molecule: Cc1c(-c2ccc3c(c2)OCO3)sc2[nH]c(=O)n(Cc3ccccc3)c(=O)c12

IC50 [1]: 168 µM
Molecule: Nc1sc(-c2ccccc2)cc1C(=O)NCC1CCOC1 (centres undefined)

Km (Homo sapiens [2]): 2.4 mM
kcat/Km (Homo sapiens [3]): 5.5 10^4/M/s
kcat (Homo sapiens [4]): 132 s⁻¹
Molecule: phenylpyruvate

IC50 [1]: 15 µM
Molecule: CCCCNC(=O)c1c(N)sc(-c2ccc(Cl)cc2)c1CCCC

Km (Homo sapiens [2]): 6.7 mM
kcat/Km (Homo sapiens [3]): 0.43 10^4/M/s
kcat (Homo sapiens [4]): 28 s⁻¹
Molecule: 4-methoxyphenylpyruvate

IC50 [1]: 15 µM
Molecule: C=CCn1c(=O)[nH]c2sc(-c3ccc(Cl)cc3)cc2c1=O

IC50 [1]: 0.81 µM
Molecule: Cc1c(-c2cccc(C(F)(F)F)c2)sc2[nH]c(=O)n(Cc3cccc4ccccc34)c(=O)c12

IC50 [1]: 7.2 µM
Molecule: CCCCNC(=O)c1cc(-c2ccc(Br)cc2)sc1N

IC50 [1]: 15 µM
Molecule: Cc1c(-c2ccc(Cl)cc2)sc2nc(Cc3ccccc3)[nH]c(=O)c12

IC50 [1]: 3.5 µM
Molecule: Cc1c(-c2ccc(Cl)cc2Cl)sc2[nH]c(=O)n(Cc3ccccc3)c(=O)c12

IC50 [1]: 19 µM
Molecule: Cc1c(-c2ccc(Cl)cc2)sc2[nH]c(=O)n(-c3ccccc3)c(=O)c12

IC50 [5]: 27 µM
IC50 [1]: 47 µM
Molecule: O=C(O)c1cccc(-c2cc(C(=O)O)ncc2C(=O)O)c1

IC50 [1]: 15 µM
Molecule: CCCCNC(=O)c1cc(-c2ccc(Cl)cc2)sc1N

solubility [6]: 15 µg/mL (≈ 31.2 µM)
IC50 [1]: 2.5 µM
Molecule: Cc1c(-c2cccc(C(F)(F)F)c2)sc2[nH]c(=O)n([C@@H](C)c3cccc4ccccc34)c(=O)c12

IC50 [1]: 1.9 µM
Molecule: Cc1c(-c2ccc(Cl)c(Cl)c2)sc2[nH]c(=O)n(Cc3ccccc3)c(=O)c12

IC50 [1]: 36 µM
Molecule: O=c1[nH]c2scc(-c3ccccc3)c2c(=O)n1Cc1ccccc1

IC50 [1]: 4.2 µM
Molecule: Cc1c(-c2cccc(C(F)(F)F)c2)sc(N)c1C(=O)N[C@H](C)c1cccc2ccccc12

IC50 [1]: 39 µM
Molecule: CCCCNC(=O)c1cc(-c2ccccc2)sc1NC(=O)CCC

IC50 [1]: > 100 µM
Molecule: Cc1c(-c2ccccc2)sc2[nH]c(=O)n(-c3ccccc3)c(=O)c12

IC50 [1]: 5.1 µM
Molecule: Cc1c(-c2ccc(Cl)cc2)sc2[nH]c(=O)n(Cc3ccccc3)c(=O)c12

IC50 [1]: 27 µM
Molecule: O=c1[nH]c2scc(-c3ccc(Cl)cc3)c2c(=O)n1Cc1ccccc1

IC50 [1]: 16 µM
Molecule: CCCCn1c(=O)[nH]c2sc(-c3ccccc3)cc2c1=O

IC50 [1]: 7.6 µM
Molecule: Cc1c(-c2ccccc2)sc2[nH]c(=O)n(Cc3ccccc3)c(=O)c12

IC50 [7]: > 100 µM
Molecule: Ic1cc(-c2ccccc2)ncn1

IC50 [1]: 4.8 µM
Molecule: Cc1c(-c2ccc(Cl)cc2)sc2[nH]c(=O)n(Cc3ccc(C(F)(F)F)cc3)c(=O)c12

IC50 [1]: 2.6 µM
Molecule: Cc1c(-c2cccc(C(F)(F)F)c2)sc(N)c1C(=O)NCc1cccc2ccccc12

IC50 [1]: > 100 µM
Molecule: CCOCCNC(=O)c1cc(-c2ccc(Cl)cc2)sc1N

IC50 [1]: 36 µM
Molecule: Nc1sc(-c2ccc(Cl)cc2)cc1C(=O)NCCc1ccc(Cl)cc1

IC50 [1]: 17 µM
Molecule: Cc1c(-c2ccc(F)cc2)sc2nc(Cc3ccccc3)[nH]c(=O)c12

Km (Homo sapiens [2]): 2.17 mM
kcat/Km (Homo sapiens [3]): 3.2 10^4/M/s
kcat (Homo sapiens [4]): 68 s⁻¹
Molecule: 4-chlorophenylpyruvate

IC50 [1]: 41 µM
Molecule: CCCCNC(=O)c1cc(-c2ccccc2)sc1NC(C)=O

Km (Homo sapiens [2]): 3.62 mM
kcat/Km (Homo sapiens [3]): 0.37 10^4/M/s
kcat (Homo sapiens [4]): 13 s⁻¹
Molecule: 4-hydroxylphenylpyruvate

IC50 [1]: 84 µM
Molecule: Nc1sc(-c2ccc(Cl)cc2)cc1C(=O)NCCc1ccccc1

IC50 [1]: 7.9 µM
Molecule: Cc1c(-c2cccc(C(F)(F)F)c2)sc(N)c1C(=O)N[C@@H](C)c1cccc2ccccc12

IC50 (NCI-H1299 [11]; NCI-H1299, 72 h): 7.6 µM
IC50 (A549 [13]; A549, 72 h): 3000 nM
IC50 (NCI-H1650 [16]; NCI-H1650, 72 h): 5.3 µM
solubility [6]: 16 µg/mL (≈ 33.3 µM)
IC50 [1]: 1 µM
deltaTm (Homo sapiens [22]): Dde
IC50 (HCC827 [25]; HCC827, 72 h): 5.2 µM
Molecule: Cc1c(-c2cccc(C(F)(F)F)c2)sc2[nH]c(=O)n([C@H](C)c3cccc4ccccc34)c(=O)c12
inhibition at 10 µM (A549 [8]): 90%
inhibition (HCC827 [9]): Dde
inhibition (A549 [10]): Dde
Activity (NCI-H1299 [11]; DDE = dose-dependent effect): Dde
inhibition (NCI-H1299 [12]): Dde
Activity (A549 [13]; DDE = dose-dependent effect): Dde
Activity (A549 [14]): Dde
inhibition (A549 [15]): Dde
Activity (NCI-H1650 [16]; DDE = dose-dependent effect): Dde
inhibition (A549 [17]): Dde
inhibition at 10 µM (HCC827 [18]): 90%
inhibition (NCI-H1650 [19]): Dde
inhibition (NCI-H1299 [20]): Dde
inhibition (NCI-H1650 [21]): Dde
Activity (A549 [23]): Active
inhibition (HCC827 [24]): Dde
Activity (HCC827 [25]; DDE = dose-dependent effect): Dde
inhibition at 10 µM (NCI-H1650 [26]): 90%
inhibition at 10 µM (NCI-H1299 [27]): 90%

IC50 [1]: 4.3 µM
Molecule: COc1cccc(Cc2nc3sc(-c4ccc(Cl)cc4)c(C)c3c(=O)[nH]2)c1

IC50 [1]: 17 µM
Molecule: Cc1c(-c2ccc(Cl)cc2)sc2nc(CCl)[nH]c(=O)c12

IC50 [1]: 13 µM
Molecule: CCCCCCCCNC(=O)c1cc(-c2ccccc2)sc1N
